Our source for the IC50, Activity and Ki values is ChEMBL document CHEMBL1137082, “Potent and selective conformationally restricted neuronal nitric oxide synthase inhibitors” (J Med Chem, 2004).

Broadly, the IC50 is the concentration that inhibits the measured activity by half. In general, Ki refers to a measure of affinity in units of concentration, obtained from inhibition or displacement.

Where “and” joins values, the source holds several entries; their conditions need not be identical. Equal values may be shown once. Where only a bound is given, the exact number is not on record here.

Experiment [1] deals with T1, Nitric oxide synthase 3 (Bos taurus, UniProt P29473).
T1 sequence (P29473 whole entry): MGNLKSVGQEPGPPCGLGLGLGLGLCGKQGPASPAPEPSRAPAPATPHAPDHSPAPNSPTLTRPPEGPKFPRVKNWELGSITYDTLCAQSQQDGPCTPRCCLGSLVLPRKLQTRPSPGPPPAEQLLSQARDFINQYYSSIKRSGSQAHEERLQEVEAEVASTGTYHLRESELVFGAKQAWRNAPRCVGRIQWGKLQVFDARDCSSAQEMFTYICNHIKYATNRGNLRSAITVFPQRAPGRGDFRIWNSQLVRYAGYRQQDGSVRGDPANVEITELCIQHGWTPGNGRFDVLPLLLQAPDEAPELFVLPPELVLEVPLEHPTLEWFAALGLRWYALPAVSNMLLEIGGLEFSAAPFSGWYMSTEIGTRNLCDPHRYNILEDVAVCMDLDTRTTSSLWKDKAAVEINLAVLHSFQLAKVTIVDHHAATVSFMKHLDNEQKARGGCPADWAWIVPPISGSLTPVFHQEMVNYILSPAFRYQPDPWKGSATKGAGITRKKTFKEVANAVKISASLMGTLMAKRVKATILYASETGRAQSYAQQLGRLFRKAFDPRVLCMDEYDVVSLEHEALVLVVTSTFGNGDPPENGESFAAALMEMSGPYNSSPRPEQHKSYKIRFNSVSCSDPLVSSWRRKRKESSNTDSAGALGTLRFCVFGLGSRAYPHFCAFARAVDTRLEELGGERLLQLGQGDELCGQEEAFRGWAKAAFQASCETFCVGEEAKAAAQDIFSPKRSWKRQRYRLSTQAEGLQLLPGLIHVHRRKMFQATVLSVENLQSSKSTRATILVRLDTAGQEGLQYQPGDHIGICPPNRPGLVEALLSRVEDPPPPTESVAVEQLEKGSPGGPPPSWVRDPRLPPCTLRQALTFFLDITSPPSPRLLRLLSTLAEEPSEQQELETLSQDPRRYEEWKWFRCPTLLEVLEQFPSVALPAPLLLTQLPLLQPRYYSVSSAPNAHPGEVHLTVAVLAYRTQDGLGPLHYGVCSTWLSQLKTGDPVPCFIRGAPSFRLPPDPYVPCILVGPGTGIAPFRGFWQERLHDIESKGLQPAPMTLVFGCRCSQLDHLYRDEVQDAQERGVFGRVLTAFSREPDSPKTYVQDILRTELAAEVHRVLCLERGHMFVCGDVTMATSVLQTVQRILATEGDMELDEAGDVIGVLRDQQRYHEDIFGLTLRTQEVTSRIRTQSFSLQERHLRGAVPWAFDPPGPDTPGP
The experiment is described as follows: Inhibitory activity against endothelial nitric oxide synthase (eNOS).

The target of experiment [2] is T2, Nitric oxide synthase 1 (Rattus norvegicus, UniProt P29476). The experiment is described as follows: Inhibitory activity against neuronal nitric oxide synthase (nNOS).
T2 sequence (P29476 whole entry): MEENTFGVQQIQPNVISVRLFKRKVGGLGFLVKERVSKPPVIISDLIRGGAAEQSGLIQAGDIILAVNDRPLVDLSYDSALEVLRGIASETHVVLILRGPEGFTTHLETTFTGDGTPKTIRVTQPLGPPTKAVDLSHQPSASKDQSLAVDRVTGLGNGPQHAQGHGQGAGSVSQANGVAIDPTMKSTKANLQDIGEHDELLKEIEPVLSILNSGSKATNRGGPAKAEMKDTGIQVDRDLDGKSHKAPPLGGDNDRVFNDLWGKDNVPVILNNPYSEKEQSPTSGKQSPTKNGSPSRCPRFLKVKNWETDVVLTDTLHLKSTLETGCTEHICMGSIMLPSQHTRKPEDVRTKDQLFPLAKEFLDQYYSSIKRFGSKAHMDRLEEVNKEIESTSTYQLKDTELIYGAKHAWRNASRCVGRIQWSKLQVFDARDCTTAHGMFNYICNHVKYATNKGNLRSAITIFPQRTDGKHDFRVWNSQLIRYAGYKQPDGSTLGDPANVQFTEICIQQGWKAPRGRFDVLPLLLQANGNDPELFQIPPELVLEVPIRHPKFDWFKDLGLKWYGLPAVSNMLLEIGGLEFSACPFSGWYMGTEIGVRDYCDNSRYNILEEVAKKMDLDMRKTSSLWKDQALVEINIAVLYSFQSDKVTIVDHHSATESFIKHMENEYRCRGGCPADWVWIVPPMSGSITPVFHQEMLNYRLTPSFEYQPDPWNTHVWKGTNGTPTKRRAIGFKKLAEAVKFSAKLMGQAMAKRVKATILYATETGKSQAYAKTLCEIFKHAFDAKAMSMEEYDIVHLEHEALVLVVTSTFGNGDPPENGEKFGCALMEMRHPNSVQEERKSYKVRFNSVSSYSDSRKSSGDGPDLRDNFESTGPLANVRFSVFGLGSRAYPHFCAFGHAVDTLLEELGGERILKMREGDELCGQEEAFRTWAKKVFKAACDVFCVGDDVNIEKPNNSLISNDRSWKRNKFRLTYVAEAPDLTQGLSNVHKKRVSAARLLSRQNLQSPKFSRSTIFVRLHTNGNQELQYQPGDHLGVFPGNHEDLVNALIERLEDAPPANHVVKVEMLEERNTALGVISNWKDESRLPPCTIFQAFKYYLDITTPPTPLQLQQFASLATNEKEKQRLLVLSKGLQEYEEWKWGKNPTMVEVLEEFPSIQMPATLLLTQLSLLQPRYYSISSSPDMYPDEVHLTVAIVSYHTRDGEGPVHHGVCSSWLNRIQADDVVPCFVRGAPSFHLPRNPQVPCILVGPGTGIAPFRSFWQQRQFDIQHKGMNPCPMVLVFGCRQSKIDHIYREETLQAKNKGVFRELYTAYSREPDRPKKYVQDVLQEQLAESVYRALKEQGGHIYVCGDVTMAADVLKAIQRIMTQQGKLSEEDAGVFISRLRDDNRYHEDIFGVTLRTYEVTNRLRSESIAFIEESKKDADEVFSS
Experiment [3] has as its target T3, Nitric oxide synthase, inducible (Mus musculus) (UniProt P29477).
T3 sequence (whole entry): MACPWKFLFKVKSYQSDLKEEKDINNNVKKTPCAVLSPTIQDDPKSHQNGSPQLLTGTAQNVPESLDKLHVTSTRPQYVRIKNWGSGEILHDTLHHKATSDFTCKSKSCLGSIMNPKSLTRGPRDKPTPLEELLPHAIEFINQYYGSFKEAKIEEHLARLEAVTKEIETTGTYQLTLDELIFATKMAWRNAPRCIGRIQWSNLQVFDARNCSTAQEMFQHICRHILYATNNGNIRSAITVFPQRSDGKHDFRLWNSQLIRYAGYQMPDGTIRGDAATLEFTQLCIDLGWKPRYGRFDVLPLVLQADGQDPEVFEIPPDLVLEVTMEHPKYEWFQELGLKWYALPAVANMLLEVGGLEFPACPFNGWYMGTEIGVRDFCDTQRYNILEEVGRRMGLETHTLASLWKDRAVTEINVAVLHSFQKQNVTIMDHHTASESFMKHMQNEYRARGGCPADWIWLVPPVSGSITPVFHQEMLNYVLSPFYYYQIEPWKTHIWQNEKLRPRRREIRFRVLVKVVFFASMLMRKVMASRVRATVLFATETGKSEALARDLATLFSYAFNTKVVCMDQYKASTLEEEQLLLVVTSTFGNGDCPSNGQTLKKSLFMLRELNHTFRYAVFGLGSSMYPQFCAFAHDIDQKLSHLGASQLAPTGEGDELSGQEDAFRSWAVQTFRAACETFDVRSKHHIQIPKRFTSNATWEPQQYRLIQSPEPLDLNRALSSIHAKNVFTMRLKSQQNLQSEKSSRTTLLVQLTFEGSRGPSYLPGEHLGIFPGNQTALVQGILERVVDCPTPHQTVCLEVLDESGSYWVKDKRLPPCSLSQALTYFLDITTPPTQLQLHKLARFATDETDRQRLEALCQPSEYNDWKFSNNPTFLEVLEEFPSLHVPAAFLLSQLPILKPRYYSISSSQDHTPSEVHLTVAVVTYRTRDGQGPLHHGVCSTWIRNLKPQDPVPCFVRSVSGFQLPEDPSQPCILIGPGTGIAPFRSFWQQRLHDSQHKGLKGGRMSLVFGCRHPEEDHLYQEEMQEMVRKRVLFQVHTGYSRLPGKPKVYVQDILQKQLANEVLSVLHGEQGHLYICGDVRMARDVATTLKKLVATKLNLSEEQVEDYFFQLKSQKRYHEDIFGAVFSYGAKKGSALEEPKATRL
The experiment is described as follows: Inhibitory activity against inducible nitric oxide synthase (iNOS) at 100 uM. On the set-up: scale not given: the % may be the effect or the level left. Put shortly:
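Single-point screen against murine macrophage iNOS: enzyme residual activity measured at 100 μM inhibitor. NO formation monitored by hemoglobin capture assay with a UV/vis spectrophotometer.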

Experiment [4] has as its target T4, Nitric oxide synthase, inducible (Mus musculus, UniProt P29477).
T4 sequence (P29477 whole entry): T3 sequence (whole entry)
The experiment is described as follows: Inhibitory activity against inducible nitric oxide synthase (iNOS).

Experiment [5] addresses T2, Nitric oxide synthase 1. The experiment is described as follows: Binding affinity towards neuronal nitric oxide synthase (nNOS).
In experiment [6] the target is T4, Nitric oxide synthase, inducible.

`NC(=O)[C@@H]1C[C@@H](N)CN1C(=O)[C@@H](N)CCC/N=C(\N)N[N+](=O)[O-]`: the results for the IC50 in experiment [1] and in experiment [2] were > 100 µM and ~100 µM, respectively.
Consider `CC(=N)Nc1cccc(CN)c1`, for which the IC50 is 0.48 µM and 1.1 µM in experiment [1]; 0.011 µM in experiment [2].
Take `N=C(NCCC[C@H](N)C(=O)NC1CNC(C(N)=O)C1)N[N+](=O)[O-]` (single isomer, unassigned): the Activity in experiment [3] was 78%. Also, the half-maximal inhibitory concentration (IC50) in experiment [4] was found to be 441 µM; in experiment [2] it was 9.6 µM. Further, the figures for the Ki in experiment [5] and in experiment [6] were 1.1 µM and 199 µM, respectively.
Regarding `N=C(NCCC[C@@H](N)C(=O)N1CC(N)C[C@@H]1C(N)=O)N[N+](=O)[O-]` (single isomer, unassigned; cis), the IC50 in experiment [1] is > 100 µM; in experiment [2], ~100 µM.
Take `NC(=O)[C@@H]1C[C@@H](NC(=O)[C@@H](N)CCC/N=C(\N)N[N+](=O)[O-])CN1`: the Activity in experiment [3] worked out at 10%. Also, the 50% inhibitory concentration (IC50) in experiment [4] was found to be 65 µM; in experiment [2], 0.64 µM. This compound also registered a Ki in experiment [6] of 29 µM.
